Assay results from ChEMBL document CHEMBL1275336, “Identification of a novel pyrrole derivative endowed with antimycobacterial activity and protection index comparable to that of the current antitubercular drugs streptomycin and rifampin” (Bioorg Med Chem, 2010).
≈ marks a conversion by molar mass, not a printed value.

Legend:
[1] = system: Mycobacterium tuberculosis; experiment: Antimycobacterial activity against isoniazid-resistant Mycobacterium tuberculosis after 3 to 28 days by twofold dilution method; assay type: functional
Method in brief: (§1)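 Twofold agar dilution in Middlebrook 7H11 with 10% OADC; plates held at 37 °C for 3 or 28 days. MIC is the lowest concentration giving complete inhibition of visible mycobacterial growth. Rifampin, streptomycin and BM521 served as references.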

[2] = system: Mycobacterium tuberculosis; experiment: Antimycobacterial activity against rifampin-resistant Mycobacterium tuberculosis after 3 to 28 days by twofold dilution method; assay type: functional; method in brief: as §1

| Compound | MIC [1] | MIC [2] |
| --- | --- | --- |
| CSc1ccc(-c2cc(CN3CCSCC3)c(C)n2-c2ccc(F)cc2)cc1 | > 16 µg/mL | 0.25 µg/mL (≈ 0.606 µM) |
| Cc1ccc(-c2cc(CN3CCSCC3)c(C)n2-c2ccc(F)cc2)cc1 | 32 µg/mL (≈ 84.1 µM) | 0.5 µg/mL (≈ 1.31 µM) |
| CO[C@H]1/C=C/O[C@@]2(C)Oc3c(C)c(O)c4c(O)c(c(/C=N/N5CCN(C)CC5)c(O)c4c3C2=O)NC(=O)/C(C)=C\C=C\[C@H](C)[C@H](O)[C@@H](C)[C@@H](O)[C@@H](C)[C@H](OC(C)=O)[C@@H]1C [RIFAMPIN] | 0.8 µg/mL (≈ 0.972 µM) | > 64 µg/mL |
| CN[C@@H]1[C@H](O[C@H]2[C@H](O[C@H]3[C@H](O)[C@@H](O)[C@H](N=C(N)N)[C@@H](O)[C@@H]3N=C(N)N)O[C@@H](C)[C@]2(O)C=O)O[C@@H](CO)[C@H](O)[C@H]1O [STREPTOMYCIN] | 0.5 µg/mL (≈ 0.86 µM) | 0.5 µg/mL (≈ 0.86 µM) |
